Assay results taken from ChEMBL document CHEMBL5532752, “Integrating a quinone substructure into histone deacetylase inhibitors to cope with Alzheimer's disease and cancer” (RSC Med Chem, 2024).

Experiments:
Type in all cases: functional
SH-SY5Y [1] = test: Cytotoxicity against human SH-SY5Y cells assessed as reduction in cell viability incubated for 48 hrs by MUH reagent based spectrophotometric analysis
SH-SY5Y [2] = test: Cytotoxicity against human SH-SY5Y cells assessed as reduction in cell viability incubated for 24 hrs by MUH reagent based spectrophotometric analysis
SH-SY5Y [3] = test: Cytotoxicity against human SH-SY5Y cells assessed as reduction in cell viability incubated for 72 hrs by MUH reagent based spectrophotometric analysis
Procedure, shortened: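 SH-SY5Y in DMEM/10% FBS seeded 0.75 × 10⁴ cells/well, after 24 h treated with 0.1–100 μM for 24, 48 or 72 h. Washed, incubated with MUH 0.01 mg/mL in PBS 30 min at 37 °C in the dark; fluorescence ex 330/em 450 nm, normalized to untreated cells. IC50 by nonlinear regression, log(inhibitor) vs normalized response.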

CC1=C(NCCCCCC(=O)NO)C(=O)c2ccccc2C1=O showed an IC50 (SH-SY5Y [1]) of 84.4 µM, an IC50 (SH-SY5Y [2]) of 178 µM and an IC50 (SH-SY5Y [3]) of 53 µM.

CC1=C(NCc2ccc(C(=O)NO)cc2)C(=O)c2ccccc2C1=O was tested, and the IC50 (SH-SY5Y [1]) was 19.8 µM, the IC50 (SH-SY5Y [2]) was 39 µM and the IC50 (SH-SY5Y [3]) was 14 µM.

O=C(CS)NCCCCNC1=CC(=O)c2ccccc2C1=O showed an IC50 (SH-SY5Y [1]) of over 100 µM, an IC50 (SH-SY5Y [2]) of over 100 µM and an IC50 (SH-SY5Y [3]) of over 100 µM.

Nc1ccccc1NC(=O)c1ccc(CNC2=CC(=O)c3ccccc3C2=O)cc1 showed an IC50 (SH-SY5Y [1]) of 8.53 µM, an IC50 (SH-SY5Y [2]) of 59.5 µM and an IC50 (SH-SY5Y [3]) of 4.42 µM.

O=C(CCCCCNC1=CC(=O)c2ccccc2C1=O)NO showed an IC50 (SH-SY5Y [1]) of 26.9 µM, an IC50 (SH-SY5Y [2]) of 80 µM and an IC50 (SH-SY5Y [3]) of 22.5 µM.

O=C(NO)c1ccc(CNC2=CC(=O)c3ccccc3C2=O)cc1 was tested, and the IC50 (SH-SY5Y [1]) was 8.67 µM, the IC50 (SH-SY5Y [2]) was 39 µM and the IC50 (SH-SY5Y [3]) was 7.74 µM.
